Results: publication PMC3929235 (Bioorganic & medicinal chemistry letters, 2013)

Target: human α4β2α5 AChRs (Homo sapiens, UniProt P17787+P30532+P43681)
Assay: FLEXstation membrane potential assay, PAM of nicotine response at α4β2α5
Format: cell-based
Settings: Maximum efficacy relative to NS9283

Sequence of human α4β2α5 AChRs (P43681 29-627 limits assumed): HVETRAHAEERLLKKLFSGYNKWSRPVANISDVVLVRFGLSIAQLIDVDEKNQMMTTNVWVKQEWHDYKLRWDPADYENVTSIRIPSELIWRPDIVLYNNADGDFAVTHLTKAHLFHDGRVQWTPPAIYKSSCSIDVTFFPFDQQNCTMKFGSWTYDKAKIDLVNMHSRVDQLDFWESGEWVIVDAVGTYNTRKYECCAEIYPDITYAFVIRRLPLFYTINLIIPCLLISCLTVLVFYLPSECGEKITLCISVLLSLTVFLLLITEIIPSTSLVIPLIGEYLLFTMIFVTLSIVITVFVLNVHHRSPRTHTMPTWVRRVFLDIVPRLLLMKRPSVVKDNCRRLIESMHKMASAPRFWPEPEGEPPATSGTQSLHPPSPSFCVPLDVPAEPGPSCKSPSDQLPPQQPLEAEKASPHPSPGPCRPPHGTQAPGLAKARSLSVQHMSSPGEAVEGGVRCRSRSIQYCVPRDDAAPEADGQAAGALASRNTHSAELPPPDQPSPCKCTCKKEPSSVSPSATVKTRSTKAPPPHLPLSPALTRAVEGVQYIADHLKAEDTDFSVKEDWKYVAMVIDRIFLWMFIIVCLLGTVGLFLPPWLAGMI
Sequence of human α4β2α5 AChRs (P17787 26-502): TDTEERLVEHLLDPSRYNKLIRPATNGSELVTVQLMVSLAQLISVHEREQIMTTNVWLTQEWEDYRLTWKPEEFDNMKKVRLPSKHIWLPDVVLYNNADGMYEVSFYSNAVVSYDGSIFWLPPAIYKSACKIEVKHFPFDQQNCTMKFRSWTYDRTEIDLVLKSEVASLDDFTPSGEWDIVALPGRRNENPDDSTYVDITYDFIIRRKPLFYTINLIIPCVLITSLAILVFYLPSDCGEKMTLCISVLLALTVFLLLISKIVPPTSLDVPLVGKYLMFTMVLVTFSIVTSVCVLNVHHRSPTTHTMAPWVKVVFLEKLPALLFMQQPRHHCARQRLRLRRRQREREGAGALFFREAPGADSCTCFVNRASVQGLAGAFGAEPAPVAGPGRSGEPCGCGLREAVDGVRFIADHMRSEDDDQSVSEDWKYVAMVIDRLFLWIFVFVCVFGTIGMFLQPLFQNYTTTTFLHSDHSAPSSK
Sequence of human α4β2α5 AChRs (P30532 23-468): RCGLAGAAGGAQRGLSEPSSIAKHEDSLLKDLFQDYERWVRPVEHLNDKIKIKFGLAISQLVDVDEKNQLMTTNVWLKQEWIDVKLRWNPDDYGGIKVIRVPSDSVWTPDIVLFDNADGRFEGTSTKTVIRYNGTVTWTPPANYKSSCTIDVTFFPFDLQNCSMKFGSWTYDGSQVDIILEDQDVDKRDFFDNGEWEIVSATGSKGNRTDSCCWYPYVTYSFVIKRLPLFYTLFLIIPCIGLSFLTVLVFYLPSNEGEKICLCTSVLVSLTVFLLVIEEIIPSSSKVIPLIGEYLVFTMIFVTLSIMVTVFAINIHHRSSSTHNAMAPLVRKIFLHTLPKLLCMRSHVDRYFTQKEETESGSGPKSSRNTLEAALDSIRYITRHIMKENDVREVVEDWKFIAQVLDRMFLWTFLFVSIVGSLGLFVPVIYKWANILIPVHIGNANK

| Emax | Compound |
| --- | --- |
| 1 | N#Cc1cccc(-c2nc(-c3cccnc3)no2)c1 [Compound 1a, 3-(3-(pyridin-3-yl)-1,2,4-oxadiazol-5-yl)benzonitrile, reference compound] |

Same assay, conditions: read-out: PAM(Y or N)

| Compound | activation at 1 µM |
| --- | --- |
| C[n+]1cccc(-c2noc(-c3cccc(C#N)c3)n2)c1 [Compound 1e] | < 50% |
| Clc1ccccc1-c1nc(-c2cccnc2)no1 [Compound 4b] | < 50% |
| N#Cc1cccc(-n2ccc(-c3cccnc3)n2)c1 [Compound 5a] | < 50% |
| N#Cc1cccc(-n2cc(-c3cccnc3)cn2)c1 [Compound 5b] | < 50% |
| Fc1cccc(-c2nc(-c3cccnc3)no2)c1F [Compound 4e] | < 50% |
| N#Cc1cccc(-c2nc(-c3ccncc3)no2)c1 [Compound 1d] | < 50% |
| Clc1ccc(-c2nc(-c3cccnc3)no2)cc1 [Compound 4c] | < 50% |
| FC(F)(F)c1cccc(-c2nc(-c3cccnc3)no2)c1 [Compound 4j] | < 50% |
| N#Cc1cccc(-c2nc(-c3ccccc3)no2)c1 [Compound 1b] | < 50% |
| c1ccc(-c2nc(-c3cccnc3)no2)cc1 [Compound 4a] | < 50% |
| Fc1cccc(-c2nc(-c3cccnc3)no2)c1 [Compound 4d] | < 50% |
| FC(F)(F)Oc1cccc(-c2nc(-c3cccnc3)no2)c1 [Compound 4k] | < 50% |
| N#Cc1cccc(-c2nc(-c3ccccn3)no2)c1 [Compound 1c] | < 50% |
| COc1cccc(-c2nc(-c3cccnc3)no2)c1 [Compound 4l] | < 50% |
| O=[N+]([O-])c1ccccc1-c1nc(-c2cccnc2)no1 [Compound 4g] | < 50% |

The remaining lines, values ahead:

| activation at 1 µM | Compound |
| --- | --- |
| < 50% | N#Cc1cccc(-c2ccn(-c3cccnc3)n2)c1 [Compound 5c] |
| < 50% | Cc1ccc(-n2nnc(-c3cccnc3)n2)cc1C#N [Compound 12g] |
| < 50% | N#Cc1cccc(-n2cc(-c3cccnc3)nn2)c1 [Compound 5j] |
| < 50% | Fc1ccc(-n2nnc(-c3cccnc3)n2)c(F)c1 [Compound 12a] |
| < 50% | N#Cc1cccc(-n2cnc(-c3cccnc3)c2)c1 [Compound 5e] |
| < 50% | N#Cc1cccc(-c2cn(-c3cccnc3)cn2)c1 [Compound 5d] |
| < 50% | COc1ccc(OC)c(-n2nnc(-c3cccnc3)n2)c1 [Compound 12b] |
| < 50% | N#Cc1cccc(-n2nnc(-c3cncc(Cl)c3)n2)c1 [Compound 11g] |
| < 50% | N#Cc1cccc(-n2nnc(-c3ccc(Cl)nc3)n2)c1 [Compound 11e] |
| < 50% | COc1cc(OC)cc(-n2nnc(-c3cccnc3)n2)c1 [Compound 12d] |
| < 50% | N#Cc1cccc(-n2nnc(-c3cnccc3Cl)n2)c1 [Compound 11h] |
| < 50% | NC(=O)c1cccc(-n2nnc(-c3cccnc3)n2)c1 [Compound 12e] |
| < 50% | Clc1ccccc1-n1nnc(-c2cccnc2)n1 [Compound 12i] |
| < 50% | N#Cc1cccc(-n2nnc(-c3ccccc3)n2)c1 [Compound 11b] |
| < 50% | N#Cc1cccc(-c2ncn(-c3cccnc3)n2)c1 [Compound 5f] |
| < 50% | Clc1cc(Cl)cc(-n2nnc(-c3cccnc3)n2)c1 [Compound 12c] |
| < 50% | C[n+]1cccc(-c2nnn(-c3cccc(C#N)c3)n2)c1 [Compound 11a] |
| < 50% | Brc1cccc(-n2nnc(-c3cccnc3)n2)c1 [Compound 12j] |
| < 50% | N#Cc1cccc(-n2nnc(-c3ccccn3)n2)c1 [Compound 11d] |
| < 50% | N#Cc1cccc(-n2nnc(-c3cccnc3Cl)n2)c1 [Compound 11f] |
| < 50% | N#Cc1cccc(-n2nnc(-c3ccncc3)n2)c1 [Compound 11c] |

Target: human α4β2 AChRs (Homo sapiens, UniProt P17787+P43681)
Sequence (P43681 29-627 limits assumed): as the sequence (P43681 29-627 limits assumed) above
Sequence (P17787 26-502): as the sequence (P17787 26-502) above
Assay: FLEXstation membrane potential assay at α4β2
Format: cell-based
Settings: compared with α4β2α5
Summary of the method: (§1)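 HEK tsA201 cells stably expressing the human receptor, kept in high-glucose DMEM with 10% FBS at 37 °C. Seeded on poly-D-lysine wells (150,000/well α4β2, α3β2; 200,000/well α3β2α5), then held at 29 °C for 20 h to raise expression. Membrane-potential dye fluorometry. Test compound serial dilutions added 15 min before nicotine. Response enhancement over nicotine alone, 3–4 wells per point, Hill fit; efficacy relative to reference PAM.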

| PAM potency on α4β2 (in words) | Compound |
| --- | --- |
| equally potent | N#Cc1cccc(-n2nnc(-c3cccnc3)n2)c1 [Compound 5k, 3-(5-(pyridin-3-yl)-2H-tetrazol-2-yl)benzonitrile] |

Same assay, conditions: without orthosteric agonist

| agonist activity at α4β2 | Compound |
| --- | --- |
| no agonist activity | N#Cc1cccc(-c2nc(-c3cccnc3)no2)c1 [Compound 1a, 3-(3-(pyridin-3-yl)-1,2,4-oxadiazol-5-yl)benzonitrile, reference compound] |

Target: human α3β4 AChRs (Homo sapiens, UniProt P30926+P32297)
Sequence (P32297 32-505): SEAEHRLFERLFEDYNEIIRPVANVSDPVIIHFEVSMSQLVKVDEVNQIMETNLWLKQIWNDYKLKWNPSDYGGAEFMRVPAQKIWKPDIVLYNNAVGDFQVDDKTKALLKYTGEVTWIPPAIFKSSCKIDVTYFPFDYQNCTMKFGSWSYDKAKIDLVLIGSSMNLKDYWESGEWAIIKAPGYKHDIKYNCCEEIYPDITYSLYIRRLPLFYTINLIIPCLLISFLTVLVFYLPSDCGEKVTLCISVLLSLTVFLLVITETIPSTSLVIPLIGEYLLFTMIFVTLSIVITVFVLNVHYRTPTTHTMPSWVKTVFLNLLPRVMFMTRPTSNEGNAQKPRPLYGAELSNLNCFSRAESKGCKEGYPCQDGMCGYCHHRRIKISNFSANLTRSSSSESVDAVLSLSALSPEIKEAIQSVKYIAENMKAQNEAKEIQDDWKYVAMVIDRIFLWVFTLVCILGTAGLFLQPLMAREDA
Sequence (P30926 22-498): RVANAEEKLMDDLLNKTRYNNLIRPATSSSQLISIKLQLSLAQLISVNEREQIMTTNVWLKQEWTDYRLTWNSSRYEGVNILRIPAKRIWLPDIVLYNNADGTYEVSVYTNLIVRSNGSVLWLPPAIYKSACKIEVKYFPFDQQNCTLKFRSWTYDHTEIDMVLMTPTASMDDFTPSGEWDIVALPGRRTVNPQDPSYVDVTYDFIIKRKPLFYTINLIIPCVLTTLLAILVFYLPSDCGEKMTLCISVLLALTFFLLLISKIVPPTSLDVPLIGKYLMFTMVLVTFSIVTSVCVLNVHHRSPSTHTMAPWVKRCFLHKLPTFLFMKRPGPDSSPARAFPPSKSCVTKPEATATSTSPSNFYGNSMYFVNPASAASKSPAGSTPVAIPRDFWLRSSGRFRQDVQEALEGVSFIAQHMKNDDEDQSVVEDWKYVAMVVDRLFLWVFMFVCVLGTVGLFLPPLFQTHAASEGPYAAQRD
Assay: Counter-screen against α3β4 nAChR
Format: cell-based
Settings: not given
Summary of the method: (§2)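 Membrane-potential fluorometry on HEK tsA201 cells stably expressing human receptor, cultured in high-glucose DMEM with 10% FBS, 37 °C, 5% CO2. Poly-D-lysine-coated wells seeded at 150,000 (α3β4) or 200,000 (α3β4α5) cells. Serial dilutions of test compound applied 15 min before nicotine, injected during recording. Points averaged from 3–4 wells; Hill equation fitted to enhancement relative to nicotine-evoked signal.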

| activity against α3β4 | Compound |
| --- | --- |
| no activity | N#Cc1cccc(-c2nc(-c3cccnc3)no2)c1 [Compound 1a, 3-(3-(pyridin-3-yl)-1,2,4-oxadiazol-5-yl)benzonitrile, reference compound] |
| no activity | N#Cc1cccc(-n2nnc(-c3cccnc3)n2)c1 [Compound 5k, 3-(5-(pyridin-3-yl)-2H-tetrazol-2-yl)benzonitrile] |

Target: human α3β4α5 AChRs (Homo sapiens, UniProt P30532+P30926+P32297)
Sequence (P32297 32-505): as the sequence (P32297 32-505) above
Sequence (P30926 22-498): as the sequence (P30926 22-498) above
Sequence (P30532 23-468): as the sequence (P30532 23-468) above
Assay: Counter-screen against α3β4α5 nAChR
Format: cell-based
Settings: not given
Summary of the method: as §2

| activity against α3β4α5 | Compound |
| --- | --- |
| no activity | N#Cc1cccc(-c2nc(-c3cccnc3)no2)c1 [Compound 1a, 3-(3-(pyridin-3-yl)-1,2,4-oxadiazol-5-yl)benzonitrile, reference compound] |
| no activity | N#Cc1cccc(-n2nnc(-c3cccnc3)n2)c1 [Compound 5k, 3-(5-(pyridin-3-yl)-2H-tetrazol-2-yl)benzonitrile] |

Target: human α3β2 AChRs (Homo sapiens, UniProt P17787+P32297)
Sequence (P32297 32-505): as the sequence (P32297 32-505) above
Sequence (P17787 26-502): as the sequence (P17787 26-502) above
Assay: Counter-screen against α3β2 nAChR
Format: cell-based
Settings: not given
Summary of the method: as §1

| activity against α3β2 | Compound |
| --- | --- |
| no activity | N#Cc1cccc(-c2nc(-c3cccnc3)no2)c1 [Compound 1a, 3-(3-(pyridin-3-yl)-1,2,4-oxadiazol-5-yl)benzonitrile, reference compound] |
| no activity | N#Cc1cccc(-n2nnc(-c3cccnc3)n2)c1 [Compound 5k, 3-(5-(pyridin-3-yl)-2H-tetrazol-2-yl)benzonitrile] |

Target: human α3β2α5 AChRs (Homo sapiens, UniProt P17787+P30532+P32297)
Sequence (P32297 32-505): as the sequence (P32297 32-505) above
Sequence (P17787 26-502): as the sequence (P17787 26-502) above
Sequence (P30532 23-468): as the sequence (P30532 23-468) above
Assay: Counter-screen against α3β2α5 nAChR
Format: cell-based
Settings: not given
Summary of the method: as §1

| activity against α3β2α5 | Compound |
| --- | --- |
| no activity | N#Cc1cccc(-c2nc(-c3cccnc3)no2)c1 [Compound 1a, 3-(3-(pyridin-3-yl)-1,2,4-oxadiazol-5-yl)benzonitrile, reference compound] |
| no activity | N#Cc1cccc(-n2nnc(-c3cccnc3)n2)c1 [Compound 5k, 3-(5-(pyridin-3-yl)-2H-tetrazol-2-yl)benzonitrile] |

Tested on: not listed separately
Assay: Pharmacokinetics in mice
Format: in vivo
Settings: mice

| clearance (in words) | oral exposure (in words) | Compound |
| --- | --- | --- |
| moderate clearance | very good oral exposure | N#Cc1cccc(-n2nnc(-c3cccnc3)n2)c1 [Compound 5k, 3-(5-(pyridin-3-yl)-2H-tetrazol-2-yl)benzonitrile] |

Same assay, conditions: mouse, in vivo, intravenous, 1 mg/kg

| clearance | Compound |
| --- | --- |
| 46 mL/min/kg | N#Cc1cccc(-n2nnc(-c3cccnc3)n2)c1 [Compound 5k, 3-(5-(pyridin-3-yl)-2H-tetrazol-2-yl)benzonitrile] |
